Among the data in ChEMBL document CHEMBL3784974, “Design and Structural Characterization of Potent and Selective Inhibitors of Phosphatidylinositol 4 Kinase IIIβ” (J Med Chem, 2016) are IC50, CC50 and inhibition values, retold here.

Structures are written as SMILES.

Data set [1] deals with T1, Phosphatidylinositol 3-kinase catalytic subunit type 3 (Homo sapiens, UniProt Q8NEB9). The data set can be described thus: Inhibition of GST-tagged recombinant human full length VPS34 expressed in baculovirus preincubated for 15 mins followed by addition of cold ATP/gamma32P-ATP measured after 1 hr in presence of MnCl2. In a few lines:
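Radiometric membrane-capture assay, 10 nM purchased vps34, 15 min preincubation with inhibitor, then 1 h reaction. Final: 50 mM HEPES pH 7.5, 0.1% CHAPS, 2mM MnCl2, 1 mM EGTA, 2 mM DTT, 100 µM PI in PI:DOPS:DOPC, 500 ng/µL BSA, 2% DMSO, 10 µM ATP, 2.5 uCi γ32P-ATP; spots washed, phosphorimaged.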

Data set [2] addresses T2, Phosphatidylinositol 4,5-bisphosphate 3-kinase catalytic subunit delta isoform (Homo sapiens, UniProt O00329).
T2 sequence (O00329 whole entry): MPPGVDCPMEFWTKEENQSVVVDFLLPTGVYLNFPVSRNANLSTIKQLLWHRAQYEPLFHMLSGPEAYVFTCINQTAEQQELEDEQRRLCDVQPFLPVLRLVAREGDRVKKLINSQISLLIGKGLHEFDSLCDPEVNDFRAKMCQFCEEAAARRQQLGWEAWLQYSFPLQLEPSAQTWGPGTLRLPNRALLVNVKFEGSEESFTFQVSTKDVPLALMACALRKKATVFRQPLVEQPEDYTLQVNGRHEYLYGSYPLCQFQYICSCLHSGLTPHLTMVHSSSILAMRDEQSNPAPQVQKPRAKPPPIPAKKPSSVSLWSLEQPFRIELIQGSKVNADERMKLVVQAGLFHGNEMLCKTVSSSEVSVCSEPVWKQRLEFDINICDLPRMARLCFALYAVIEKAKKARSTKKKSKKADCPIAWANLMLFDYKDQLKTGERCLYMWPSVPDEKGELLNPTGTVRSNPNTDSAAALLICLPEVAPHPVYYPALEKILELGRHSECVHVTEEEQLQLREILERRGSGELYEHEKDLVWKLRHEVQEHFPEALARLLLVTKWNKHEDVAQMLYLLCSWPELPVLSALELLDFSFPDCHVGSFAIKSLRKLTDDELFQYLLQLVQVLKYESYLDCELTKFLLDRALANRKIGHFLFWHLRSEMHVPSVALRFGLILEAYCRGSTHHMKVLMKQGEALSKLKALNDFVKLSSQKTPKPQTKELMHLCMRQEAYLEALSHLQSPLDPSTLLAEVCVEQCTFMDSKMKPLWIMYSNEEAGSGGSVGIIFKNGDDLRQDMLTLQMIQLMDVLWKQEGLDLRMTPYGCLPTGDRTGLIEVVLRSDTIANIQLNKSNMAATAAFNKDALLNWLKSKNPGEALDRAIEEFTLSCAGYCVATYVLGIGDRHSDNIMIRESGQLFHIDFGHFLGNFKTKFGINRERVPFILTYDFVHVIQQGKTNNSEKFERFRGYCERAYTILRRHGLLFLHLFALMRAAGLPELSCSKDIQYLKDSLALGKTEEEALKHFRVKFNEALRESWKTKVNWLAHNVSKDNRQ
Put plainly: Inhibition of histidine-tagged recombinant human full length PI3Kdelta expressed in baculovirus preincubated for 15 mins followed by addition of cold ATP/gamma32P-ATP measured after 20 mins in presence of MgCl2. In a few lines:
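Final: 50 mM HEPES pH 7.5, 100 mM NaCl, 0.03% CHAPS, 10 mM MgCl2, 1 mM EGTA, 2 mM DTT, 80 µM PIP2 (PIP2:DOPS:DOPC), 500 ng/µL BSA, 2% DMSO, 10 µM ATP, 2.5 uCi γ32P-ATP. Nitrocellulose capture, phosphorimaging.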

The next data set relates to Hepatitis C virus. Put plainly: Antiviral activity against HCV genotype 2a J6/JFH1 infected in human Huh7.5 cells after 3 days by gaussia luciferase assay. In kind it is functional, organism-based, Hepacivirus hominis. To be noted: subtype 2a J6/JFH1, Huh-7, 72 h. Put shortly:
(§1)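 Huh7.5 cells stably infected with J6/JFH1-GLuc, kept in DMEM/10% FBS, glutamine, NEAA, pen/strep at 37 °C, 5% CO2. 10,000 cells/well; serially diluted compound added 1 h after plating; 3-day incubation. Replication read as Gaussia luciferase activity in supernatant; viability by Presto Blue.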

Data set [3] addresses T3, Phosphatidylinositol 4,5-bisphosphate 3-kinase catalytic subunit gamma isoform (Homo sapiens, UniProt P48736). The data set can be described thus: Inhibition of histidine-tagged recombinant human full length PI3Kgamma expressed in insect cells preincubated for 15 mins followed by addition of cold ATP/gamma32P-ATP measured after 15 mins in presence of MgCl2.
Target sequence in this assay (P48736 whole entry, canonical isoform): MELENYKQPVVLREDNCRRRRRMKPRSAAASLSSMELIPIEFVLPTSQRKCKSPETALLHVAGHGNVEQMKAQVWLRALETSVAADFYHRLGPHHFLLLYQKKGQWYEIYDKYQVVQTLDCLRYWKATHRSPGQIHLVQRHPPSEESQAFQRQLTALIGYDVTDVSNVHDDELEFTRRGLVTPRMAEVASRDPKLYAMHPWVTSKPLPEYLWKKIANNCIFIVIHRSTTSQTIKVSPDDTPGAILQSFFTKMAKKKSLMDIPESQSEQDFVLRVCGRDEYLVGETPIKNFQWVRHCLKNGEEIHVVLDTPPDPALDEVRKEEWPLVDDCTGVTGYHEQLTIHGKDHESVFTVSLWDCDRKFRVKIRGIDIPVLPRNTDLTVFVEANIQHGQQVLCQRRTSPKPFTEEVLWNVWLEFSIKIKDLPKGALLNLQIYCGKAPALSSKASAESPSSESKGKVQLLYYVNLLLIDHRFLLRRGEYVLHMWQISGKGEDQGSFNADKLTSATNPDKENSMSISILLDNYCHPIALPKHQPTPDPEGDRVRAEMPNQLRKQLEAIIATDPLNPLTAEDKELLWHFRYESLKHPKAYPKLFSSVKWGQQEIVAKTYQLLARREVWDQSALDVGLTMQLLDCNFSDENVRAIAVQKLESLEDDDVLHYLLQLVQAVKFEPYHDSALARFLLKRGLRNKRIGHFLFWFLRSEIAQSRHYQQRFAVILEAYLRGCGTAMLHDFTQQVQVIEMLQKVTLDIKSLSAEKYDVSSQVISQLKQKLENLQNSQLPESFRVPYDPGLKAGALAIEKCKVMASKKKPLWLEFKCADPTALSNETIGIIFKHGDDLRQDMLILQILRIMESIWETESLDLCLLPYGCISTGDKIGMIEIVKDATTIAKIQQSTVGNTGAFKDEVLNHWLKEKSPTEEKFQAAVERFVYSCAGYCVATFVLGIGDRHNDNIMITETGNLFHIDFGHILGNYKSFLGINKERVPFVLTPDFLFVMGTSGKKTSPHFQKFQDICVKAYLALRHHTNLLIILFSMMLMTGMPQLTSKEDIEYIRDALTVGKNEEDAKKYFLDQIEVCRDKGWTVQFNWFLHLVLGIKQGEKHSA
A short description of data set [4]: Inhibition of GST-tagged recombinant human full length PI4K3beta expressed in insect cells preincubated for 15 mins followed by addition of cold ATP/gamma32P-ATP measured after 30 mins in presence of MgCl2. Put shortly: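 Membrane-capture radiometric assay. Purchased enzyme, final 2.5 nM. Enzyme preincubated 15 min with inhibitor (diluted in 10% DMSO), then 30 min reaction. Final: 20 mM Bis-Tris propane pH 7.5, 10 mM MgCl2, 0.075 mM Triton X-100, 0.5 mM EGTA, 1 mM DTT, 100 µM PI in PI:DOPS:DOPC, 500 ng/µL BSA, 2% DMSO, 10 µM ATP, 1 uCi γ32P-ATP. Product spotted on nitrocellulose, washed in 1M NaCl/1% phosphoric acid, phosphorimaged.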

Data set [5] is described as follows: Cytotoxicity against human Huh7.5 cells after 3 days by presto blue assay. It is filed as cell-based, Huh-7. In a few lines:
as §1

For data set [6], the target named is T1, Phosphatidylinositol 3-kinase catalytic subunit type 3. Put plainly: Inhibition of GST-tagged recombinant human full length VPS34 expressed in baculovirus at 50 uM preincubated for 15 mins followed by addition of cold ATP/gamma32P-ATP measured after 1 hr in presence of MnCl2.
For data set [7], the target named is T4, Phosphatidylinositol 4,5-bisphosphate 3-kinase catalytic subunit delta isoform (Homo sapiens) (UniProt O00329).
T4 sequence (whole entry): T2 sequence (O00329 whole entry)
The data set can be described thus: Inhibition of histidine-tagged recombinant human full length PI3Kdelta expressed in baculovirus at 50 uM preincubated for 15 mins followed by addition of cold ATP/gamma32P-ATP measured after 20 mins in presence of MgCl2.

In data set [8] the target is T3, Phosphatidylinositol 4,5-bisphosphate 3-kinase catalytic subunit gamma isoform. Put plainly: Inhibition of histidine-tagged recombinant human full length PI3Kgamma expressed in insect cells at 50 uM preincubated for 15 mins followed by addition of cold ATP/gamma32P-ATP measured after 15 mins in presence of MgCl2.
Target sequence in this assay (P48736 whole entry, looked up, canonical isoform): as the sequence (P48736 whole entry, canonical isoform) above

T1 sequence (Q8NEB9 whole entry): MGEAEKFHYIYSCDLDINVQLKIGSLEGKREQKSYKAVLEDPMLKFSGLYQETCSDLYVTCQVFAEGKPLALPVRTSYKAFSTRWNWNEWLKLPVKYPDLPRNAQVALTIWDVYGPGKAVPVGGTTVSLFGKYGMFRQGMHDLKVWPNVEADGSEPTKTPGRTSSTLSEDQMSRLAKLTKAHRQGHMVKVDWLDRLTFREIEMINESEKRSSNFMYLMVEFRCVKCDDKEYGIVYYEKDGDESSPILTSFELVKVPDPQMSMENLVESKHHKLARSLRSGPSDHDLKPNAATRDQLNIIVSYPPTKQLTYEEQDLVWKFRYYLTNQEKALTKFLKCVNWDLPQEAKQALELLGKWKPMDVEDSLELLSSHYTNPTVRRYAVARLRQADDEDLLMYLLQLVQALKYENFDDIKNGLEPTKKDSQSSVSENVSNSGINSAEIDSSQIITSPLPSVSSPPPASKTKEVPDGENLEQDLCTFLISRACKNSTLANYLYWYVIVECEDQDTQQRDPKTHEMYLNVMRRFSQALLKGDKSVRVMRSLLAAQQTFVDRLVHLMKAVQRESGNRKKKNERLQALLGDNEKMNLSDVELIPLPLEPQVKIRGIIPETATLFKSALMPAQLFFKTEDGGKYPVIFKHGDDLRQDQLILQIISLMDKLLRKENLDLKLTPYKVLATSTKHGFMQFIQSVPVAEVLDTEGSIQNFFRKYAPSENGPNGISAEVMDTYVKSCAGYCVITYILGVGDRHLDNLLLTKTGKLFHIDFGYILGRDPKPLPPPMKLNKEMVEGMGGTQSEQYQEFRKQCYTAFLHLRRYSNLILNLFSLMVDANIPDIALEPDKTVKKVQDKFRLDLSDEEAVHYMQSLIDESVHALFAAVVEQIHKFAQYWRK

`CC(=O)Nc1nc(C)c(-c2ccc(Cl)c(S(=O)(=O)Nc3ccc(F)cc3)c2)s1`: the IC50 in [1] worked out at 245 nM; in data set [2] it was 29 nM; in the data set on Hepatitis C virus, 5900 nM; in data set [3], 31 nM; in data set [4] it was 23 nM. This molecule also yielded a CC50 at 72 h in [5] of 13000 nM.
As to `COc1ccc(-c2sc(NC(C)=O)nc2C)cc1S(=O)(=O)NCCO`, the IC50 was above 50000 nM in [1]; 223 nM in [2]; 29000 nM in the data set with Hepatitis C virus; 181 nM in data set [3]; 4.4 nM in data set [4]. This molecule also came in with a CC50 at 72 h in [5] of 42000 nM.
For `CC(=O)Nc1nc(C)c(-c2ccc(Cl)c(S(=O)(=O)Nc3ccc(O)cc3)c2)s1`, the IC50 in [1] turned out to be 32 nM; in data set [2], 4.9 nM; with Hepatitis C virus it was 570 nM; in data set [3] it was 5 nM; in data set [4] it was 4.2 nM. Further, in data set [5], the CC50 at 72 h was found to be 7000 nM.
As to `CC(=O)Nc1nc(C)c(-c2ccc(Br)c(S(=O)(=O)NCCO)c2)s1`, the concentration for half-maximal inhibition (IC50) came out at 146 nM in data set [1]; 33 nM in [2]; 3000 nM with Hepatitis C virus; 21 nM in [3]; 5.3 nM in data set [4]. The same molecule gave a CC50 at 72 h in data set [5] of 5500 nM.
`Cc1nc(NC(=O)C(C)(C)C)sc1-c1ccc(Cl)c(S(=O)(=O)NCCO)c1`: the IC50 in data set [1] was above 50000 nM; in data set [2], 1570 nM; in the data set on Hepatitis C virus, 6800 nM; in data set [3], 3700 nM; in data set [4], 5.5 nM. Also, in [5], the CC50 at 72 h stood at 33000 nM.
As for `COc1ccc(-c2sc(NC(=O)C(C)(C)C)nc2C)cc1S(=O)(=O)NCCO`, the figures for the inhibition in [6], in [7] and in [8] were below 20%, below 50% and below 20%, respectively. The IC50 was above 50000 nM in data set [1], 17000 nM with Hepatitis C virus, above 50000 nM in data set [3] and 36 nM in [4]. This molecule had a CC50 at 72 h in [5] above 40000 nM.
Consider `CC(=O)/N=c1/[nH]c(C)c(-c2ccc(Cl)c(S(=O)(=O)NCCO)c2)s1`, for which the IC50 in data set [1] worked out at 307 nM; with Hepatitis C virus it was 4800 nM; in data set [4], 17 nM. It took 10000 nM to reach half-maximal cytotoxicity in data set [5] (CC50 at 72 h).
In the case of `Cc1nc(NC(=O)C2CCCC2)sc1-c1ccc(Cl)c(S(=O)(=O)NCCO)c1`, the IC50 in data set [1] was above 50000 nM; in data set [2], 340 nM; in the data set with Hepatitis C virus, 4400 nM; in data set [3], 1500 nM; in [4], 16 nM. Besides, in data set [5], the midpoint of cytotoxicity, the CC50 at 72 h, lay at 20000 nM.

One may read the IC50 as the midpoint of a concentration-inhibition curve. What is called CC50 is the concentration at which the toxic effect on the cells reaches its halfway point. In general, inhibition refers to the percentage by which the read-out fell short of the control.
